Laboratory results as given in publication PMC6030392 (Neoplasia (New York, N.Y.), 2018).
Where two headings read alike, the source gives them in different places. Marks after values point to notes of the source that are not given here.

Experiments:
[1] = target: T1, Bcrp1 (Mus musculus, UniProt Q7TMS5); test: In vitro Transwell transport, MDCKII parent versus Bcrp1 transduced subline; format: in vitro ADME
T1 sequence (Q7TMS5 1-657): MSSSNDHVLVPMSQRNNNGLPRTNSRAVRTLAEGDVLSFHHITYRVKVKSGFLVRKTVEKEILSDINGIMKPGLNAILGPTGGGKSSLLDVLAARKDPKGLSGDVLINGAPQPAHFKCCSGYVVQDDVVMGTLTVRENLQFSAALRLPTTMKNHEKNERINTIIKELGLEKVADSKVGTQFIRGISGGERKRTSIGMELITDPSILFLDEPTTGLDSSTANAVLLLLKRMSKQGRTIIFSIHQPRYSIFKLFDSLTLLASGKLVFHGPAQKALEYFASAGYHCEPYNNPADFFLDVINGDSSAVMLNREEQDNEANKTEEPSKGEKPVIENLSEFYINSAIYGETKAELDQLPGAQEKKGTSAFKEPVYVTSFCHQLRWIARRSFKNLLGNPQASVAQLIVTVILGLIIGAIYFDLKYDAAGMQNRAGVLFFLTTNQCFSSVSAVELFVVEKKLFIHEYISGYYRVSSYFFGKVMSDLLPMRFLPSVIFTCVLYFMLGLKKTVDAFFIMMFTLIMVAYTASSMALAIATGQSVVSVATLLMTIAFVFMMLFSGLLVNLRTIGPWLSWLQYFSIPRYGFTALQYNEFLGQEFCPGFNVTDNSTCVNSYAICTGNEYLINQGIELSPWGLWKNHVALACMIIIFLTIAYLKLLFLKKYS
How it was run: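 MDCKII parent and Bcrp1-transduced cells were grown 3 days on 3.0 μm polycarbonate Transwell filters (1 × 10⁶ cells/well) in MEM with 10% FBS at 37°C. Test compound (40 μg/ml in OptiMEM) went apical or basolateral. Inhibitor went to both sides, plus a P-gp blocker (5 μM). Sampling was every 30 min to 2 h, with half the donor refreshed each time. Wells leaking >1.5%/h were excluded. Analysis by HPLC.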

[2] = dose level of 100 mg/kg; cited from earlier work
[3] = cited from earlier work
[4] = cited from earlier work; remark: listed apart in the source
[5] = cited from earlier work; remark: listed apart in the source
[6] = target: Mdr1a (P-gp) (Mus musculus, UniProt P21447); test: In vitro Transwell transport, LLC-PK1 parent versus Mdr1a transduced subline; format: in vitro ADME, murine; conditions: temozolomide 40 μg/ml; LLC-PK1 vs LLC-Mdr1a
Chain of Mdr1a (P-gp) (P21447 whole entry): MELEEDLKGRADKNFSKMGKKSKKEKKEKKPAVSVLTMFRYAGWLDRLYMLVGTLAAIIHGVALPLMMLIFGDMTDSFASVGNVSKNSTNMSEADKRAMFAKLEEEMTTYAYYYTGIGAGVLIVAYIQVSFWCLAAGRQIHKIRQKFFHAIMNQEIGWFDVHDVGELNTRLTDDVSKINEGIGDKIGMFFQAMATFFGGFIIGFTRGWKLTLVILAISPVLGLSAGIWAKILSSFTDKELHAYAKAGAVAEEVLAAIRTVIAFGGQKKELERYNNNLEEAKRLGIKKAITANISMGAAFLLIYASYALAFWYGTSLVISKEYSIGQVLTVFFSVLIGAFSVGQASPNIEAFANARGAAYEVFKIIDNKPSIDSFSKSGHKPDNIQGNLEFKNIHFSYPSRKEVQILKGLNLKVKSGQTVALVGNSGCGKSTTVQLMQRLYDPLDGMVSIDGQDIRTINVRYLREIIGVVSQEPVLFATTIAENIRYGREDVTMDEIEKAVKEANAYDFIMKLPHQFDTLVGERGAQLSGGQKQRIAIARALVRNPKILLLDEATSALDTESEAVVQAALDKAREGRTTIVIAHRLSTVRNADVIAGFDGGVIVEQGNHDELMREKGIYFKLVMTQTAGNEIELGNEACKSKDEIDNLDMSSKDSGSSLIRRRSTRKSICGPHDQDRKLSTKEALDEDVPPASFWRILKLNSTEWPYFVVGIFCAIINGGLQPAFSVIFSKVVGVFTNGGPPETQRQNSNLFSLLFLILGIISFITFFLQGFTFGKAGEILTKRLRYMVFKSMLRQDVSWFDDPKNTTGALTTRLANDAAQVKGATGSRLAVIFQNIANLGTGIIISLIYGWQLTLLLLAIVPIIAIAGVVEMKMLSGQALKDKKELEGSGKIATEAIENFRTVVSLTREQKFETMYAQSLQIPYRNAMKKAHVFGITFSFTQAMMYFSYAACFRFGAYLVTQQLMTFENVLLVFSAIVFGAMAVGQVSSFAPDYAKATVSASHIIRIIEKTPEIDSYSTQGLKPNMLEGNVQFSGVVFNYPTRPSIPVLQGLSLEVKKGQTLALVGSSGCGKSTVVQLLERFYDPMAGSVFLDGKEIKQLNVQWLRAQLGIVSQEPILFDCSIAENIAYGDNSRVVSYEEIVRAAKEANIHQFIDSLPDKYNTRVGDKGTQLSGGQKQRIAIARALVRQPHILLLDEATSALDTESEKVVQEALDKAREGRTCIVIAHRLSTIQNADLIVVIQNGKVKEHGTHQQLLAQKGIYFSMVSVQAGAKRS

[7] = cited from earlier work; remark: listed apart in the source
[8] = test system: intracranial Mel57-luc tumors; test: Intracranial Mel57-luc tumor efficacy study; format: in vivo, FVB nude mice; conditions: oral 100 mg/kg/day × 5
How it was run: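 WT or Abcb1a/b;Abcg2^−/− FVB nude mice received Mel57-luc cells (100,000 cells/2 μl) stereotactically 2 mm lateral, 1 mm anterior to bregma, 3 mm deep. Tumor load was set by bioluminescence before stratification to oral test compound 100 mg/kg/day for 5 days, untreated control, or combination with oral inhibitor 20–30 min earlier. Repeated imaging was expressed relative to the first measurement and log-transformed.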

[9] = Recovery in acceptor compartment of Transwell; format: in vitro ADME; conditions: after 30 minutes; transport medium pH 7.4
[10] = Plasma pharmacokinetics of oral temozolomide; format: in vivo, mice; conditions: 100 mg/kg oral; WT n = 18, Abcb1a/b;Abcg2^−/− n = 19
[11] = Stability in culture medium at 37°C; format: physicochemical
[12] = format: in vivo, FVB mice; conditions: for AUC 0–7 h, brain: mean ± SE, n ≥ 7
How it was run: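 Male FVB mice (WT, Abcg2^−/−, Abcb1a/b^−/−, Abcb1a/b;Abcg2^−/−; 8–15 weeks) got 50 mg/kg i.v. via tail vein. Groups of […] were sampled at 15 min, 1, 2, 4, 7 h by cardiac puncture (K-EDTA plasma, acidified with 1 M HCl). Brains were homogenized in pH 2 phosphate/1% BSA. Extracts (ethyl acetate) were run on HPLC in duplicate. AUC0–7h by linear trapezoidal rule; brain-to-plasma ratio per animal; two-way ANOVA with Bonferroni.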

[13] = test system: GSC457 glioblastoma cells; test: Orthotopic GSC457 glioblastoma efficacy study; format: in vivo, murine; conditions: oral 100 mg/kg/day × 7
[14] = C57BL × DBA/2 F1 mice; cited from earlier work
[15] = Abcb1a/b^−/− mice, 50 mg/kg i.v.

COc1cc2c(cc1OC)CN(CCc1ccc(NC(=O)c3cccc4c(=O)c5cccc(OC)c5[nH]c34)cc1)CC2 [elacridar]
effect on Bcrp1-mediated transport of temozolomide ([1]; inhibitor 5 μM in the medium): almost completely abrogated

C#Cc1cccc(Nc2ncnc3cc(OCCOC)c(OCCOC)cc23)c1 [erlotinib]
effect on Bcrp1-mediated transport of temozolomide ([1]; inhibitor 10 μM in the medium): almost completely abrogated

COc1cc2ncnc(Nc3ccc(F)c(Cl)c3)c2cc1OCCCN1CCOCC1 [gefitinib]
plasma levels [2]: about 10 μM | effect on Bcrp1-mediated transport of temozolomide ([1]; inhibitor 10 μM in the medium): almost completely abrogated | plasma levels achievable in patients relative to the level after 100 mg/kg [3]: about 10 fold lower

Cc1ccc(NC(=O)c2ccc(CN3CCN(C)CC3)cc2)cc1Nc1nccc(-c2cccnc2)n1 [imatinib]
brain penetration ([4]; significantly enhanced in Abcb1a/b;Abcg2^−/− mice): poor | oral bioavailability [5]: > 90%

CO[C@@H]1[C@@H](OC(N)=O)[C@@H](O)[C@H](Oc2ccc3c(O)c(NC(=O)c4ccc(O)c(CC=C(C)C)c4)c(=O)oc3c2C)OC1(C)C [novobiocin]
effect on Bcrp1-mediated transport of temozolomide ([1]; inhibitor 50 μM in the medium): not sufficient

CC(=O)O[C@H]1C(=O)[C@@]2(C)[C@H]([C@H](OC(=O)c3ccccc3)[C@]3(O)C[C@H](OC(=O)[C@H](O)[C@@H](NC(=O)c4ccccc4)c4ccccc4)C(C)=C1C3(C)C)[C@]1(OC(C)=O)CO[C@@H]1C[C@@H]2O [paclitaxel]
higher brain penetration in Abcb1a/b^−/− compared to WT controls [4]: 5 fold

CC(=O)c1c(C)c2cnc(Nc3ccc(N4CCNCC4)cn3)nc2n(C2CCCC2)c1=O [palbociclib]
higher brain penetration in Abcb1a/b^−/− compared to WT controls [4]: approximately 15 fold

Cn1nnc2c(C(N)=O)ncn2c1=O [temozolomide]
transport by P-gp [6]: very limited, if any, evidence for transport by P-gp | main dose-limiting toxicity [7]: bone marrow toxicity | antitumor efficacy against intracranial Mel57 tumors, relative to WT mice ([8]; Abcb1a/b;Abcg2^−/− mice): significantly higher | antitumor efficacy against intracranial Mel57 tumors ([8]; WT mice): modest efficacy | fraction of the donor concentration recovered in the acceptor compartment [9]: at least 5% | plasma AUC in Abcb1a/b;Abcg2^−/− versus WT mice [10]: not significantly different | half-life [11]: ~30 min | increase of brain accumulation compared to WT mice ([12]; Abcb1a/b;Abcg2^−/− mice, 50 mg/kg i.v., P < .001): 50% | AUC 0–7 h, brain ([12]; Abcb1a/b;Abcg2^−/− mice, 50 mg/kg i.v.): 57.09 ± 1.32**^/# μg/g.h | increase of brain accumulation compared to WT mice [12, 15]: about 20% | AUC 0–7 h, brain [12, 15]: 44.51 ± 1.56 µg·h/g | increase of brain accumulation compared to WT mice ([12]; Abcg2^−/− mice, 50 mg/kg i.v.): 20% | AUC 0–7 h, brain ([12]; Abcg2^−/− mice, 50 mg/kg i.v.): 44.78 ± 1.88 µg·h/g | AUC 0–7 h, brain ([12]; WT mice, 50 mg/kg i.v.): 36.81 ± 1.11 µg·h/g | increase of brain penetration compared to wild-type controls ([12]; combined deletion of Abcb1a/b and Abcg2, P < .001): 1.5 fold | effect of absence of drug transporters on plasma clearance ([12]; knockout vs WT mice, 50 mg/kg i.v.): did not affect the plasma clearance | transport by Bcrp1 ([1]; temozolomide 40 μg/ml, MDCKII vs MDCKII-Bcrp1, zosuquidar 5 μM present): clear vectorial transport by Bcrp1 | tumor growth and survival, Abcb1a/b;Abcg2^−/− compared to WT mice [13]: significantly slower tumor growth and longer survival | oral bioavailability [14]: almost complete
